Measurements as given in ChEMBL document CHEMBL1221279, “Synthesis, biological evaluation, and structure-activity relationship study of novel cytotoxic aza-caffeic acid derivatives” (Bioorg Med Chem, 2010).

Key:
Format in all cases: functional, cell-based
[1] = Cytotoxicity against human Bel7404 cells after 72 hrs by MTT assay; conditions: BEL-7404, 72 h
Summary of the method: (§1)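 Cells grown in MEM with 10% fetal calf serum, penicillin and streptomycin at 37 °C, 5% CO2. Exponentially growing cells seeded in quadruplicate at 5 × 10³ per well and left 24 h before compounds (DMSO stocks) were added. After 72 h exposure, MTT added for 4 h at 37 °C, formazan dissolved in DMSO, read at 570 nm. IC50 read graphically from dose–response curves.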

CNE = experiment: Cytotoxicity against human CNE cells after 72 hrs by MTT assay; summary of the method: as §1
[2] = Cytotoxicity against human ECA109 cells after 72 hrs by MTT assay; conditions: ECa-109, 72 h; summary of the method: as §1
HeLa = experiment: Cytotoxicity against human HeLa cells after 72 hrs by MTT assay; summary of the method: as §1
[3] = Cytotoxicity against human LS 174T cells after 72 hrs by MTT assay; conditions: LS174T; summary of the method: as §1
K562 = experiment: Cytotoxicity against human K562 cells after 72 hrs by MTT assay; conditions: K562, 72 h; summary of the method: as §1
PC-3 = experiment: Cytotoxicity against human PC3 cells after 72 hrs by MTT assay; conditions: PC-3, 72 h; summary of the method: as §1
HL-60 = experiment: Cytotoxicity against human HL60 cells after 72 hrs by MTT assay; conditions: HL-60, 72 h; summary of the method: as §1
BGC-823 = experiment: Cytotoxicity against human BGC823 cells after 72 hrs by MTT assay; conditions: BGC-823, 72 h; summary of the method: as §1
KB = experiment: Cytotoxicity against human KB cells after 72 hrs by MTT assay; summary of the method: as §1
[4] = Cytotoxicity against human HO8910 cells after 72 hrs by MTT assay; conditions: HO-8910, 72 h; summary of the method: as §1
A549 = experiment: Cytotoxicity against human A549 cells after 72 hrs by MTT assay; conditions: A549, 72 h; summary of the method: as §1

Row | SMILES | IC50 [1] | IC50 (CNE) | IC50 [2] | IC50 (HeLa) | IC50 [3] | IC50 (K562) | IC50 (PC-3) | IC50 (HL-60) | IC50 (BGC-823) | IC50 (KB) | IC50 [4] | IC50 (A549)
1 | COCOc1cc(/C=C/C(=O)OCC(=O)Nc2ccc(Cl)cc2)ccc1OCc1ccccc1 | > 200 µM | > 200 µM | > 200 µM | > 200 µM | > 200 µM | > 200 µM | > 200 µM | > 200 µM | – | – | – | –
2 | COc1ccc(/C=C/C(=O)N2CCN(Cc3ccc(Cl)c(Cl)c3)CC2)cc1OC | 85.7 µM | > 200 µM | > 200 µM | 76.6 µM | > 200 µM | 70.8 µM | > 200 µM | 140 µM | > 200 µM | 69.2 µM | 121 µM | > 200 µM
3 | COc1cc(/C=C/C(=O)OCC(=O)Nc2ccc(Cl)cc2)cc(OC)c1OCc1ccc(Cl)c(Cl)c1 | > 200 µM | > 200 µM | > 200 µM | > 200 µM | 72.4 µM | > 200 µM | > 200 µM | 73.9 µM | – | – | – | –
4 | O=C(/C=C/C(=O)N1CCN(Cc2ccc(Cl)c(Cl)c2)CC1)c1ccccc1 | 67.1 µM | > 200 µM | 103 µM | 84.8 µM | 67.2 µM | > 200 µM | > 200 µM | 99.4 µM | 78.8 µM | 103 µM | > 200 µM | 139 µM
5 | COc1ccc(NC(=O)COC(=O)/C=C/c2cc(OC)c(OCc3ccc(Cl)c(Cl)c3)c(OC)c2)cc1 | 97.8 µM | > 200 µM | > 200 µM | > 200 µM | > 200 µM | > 200 µM | > 200 µM | > 200 µM | – | – | – | –
6 | CCOc1ccc(COc2c(OC)cc(/C=C/C(=O)OCC(=O)Nc3ccccc3)cc2OC)cc1 | > 200 µM | > 200 µM | > 200 µM | > 200 µM | > 200 µM | > 200 µM | > 200 µM | > 200 µM | – | – | – | –
7 | COCOc1ccc(/C=C/C(=O)NCCN2CCOCC2)cc1OCOC | > 200 µM | > 200 µM | > 200 µM | > 200 µM | > 200 µM | > 200 µM | > 200 µM | > 200 µM | > 200 µM | > 200 µM | > 200 µM | > 200 µM
8 | COCOc1cc(/C=C/C(=O)OCC(=O)Nc2ccc(OC)cc2)ccc1OCc1ccccc1 | 133 µM | > 200 µM | > 200 µM | 155 µM | > 200 µM | > 200 µM | > 200 µM | > 200 µM | – | – | – | –
9 | O=C(/C=C/c1ccccc1)N1CCN(Cc2ccc(Cl)c(Cl)c2)CC1 | 44.8 µM | > 200 µM | 17 µM | 73.9 µM | 34.1 µM | 14.1 µM | 12.8 µM | 82.6 µM | 31.2 µM | 20.7 µM | 45.4 µM | 173 µM
10 | O=C(COC(=O)/C=C/c1ccc(O)c(O)c1)NN1CCOCC1 | > 200 µM | > 200 µM | > 200 µM | > 200 µM | > 200 µM | 56.8 µM | > 200 µM | > 200 µM | – | – | – | –
11 | COCOc1cc(/C=C/C(=O)OCC(=O)NN2CCOCC2)ccc1OCc1ccccc1 | > 200 µM | > 200 µM | 143 µM | > 200 µM | > 200 µM | 32.4 µM | > 200 µM | 50.4 µM | – | – | – | –
12 | COc1ccc(/C=C/C(=O)OCC(=O)Nc2ccccc2)cc1OC | > 200 µM | > 200 µM | > 200 µM | 193 µM | > 200 µM | > 200 µM | > 200 µM | 46.4 µM | – | – | – | –
13 | O=C(/C=C/c1ccccc1)NNC(=O)c1ccccc1O | 21.2 µM | 43.7 µM | 41.4 µM | 73.1 µM | 20.1 µM | 0.9 µM | 40.9 µM | 39.3 µM | 46 µM | 20.1 µM | 190 µM | 72.6 µM
14 | COc1ccc(/C=C/C(=O)OCC(=O)Nc2ccc(Cl)cc2)cc1OC | 120 µM | > 200 µM | 81.9 µM | 45.4 µM | > 200 µM | 60.2 µM | > 200 µM | 31.9 µM | – | – | – | –
15 | COCOc1ccc(/C=C/C(=O)NCCc2c[nH]c3ccccc23)cc1OCOC | > 200 µM | > 200 µM | 154 µM | > 200 µM | 165 µM | 195 µM | 157 µM | > 200 µM | 143 µM | > 200 µM | > 200 µM | > 200 µM
